Measured values as given in ChEMBL document CHEMBL4765441, “Design, synthesis and anti-cancer activity of pyrrole-imidazole polyamides through target-downregulation of c-kit gene expression” (Eur J Med Chem, 2020).
Counter-ions that a name gives are not always drawn. The source made the active and inactive calls. No cut-off for these calls is given here.

Key:
dsDNA [1] = assay: Binding affinity to 5'-AGGGGAGGCGAGGAGGGGCGTGGCCGG-3'/3'-TCCCCTCCGCTCCTCCCCGCACCGGCC-5' dsDNA (unknown origin) at 0 to 32 uM by SYBR GOLD staining based EMSA; format: nucleic-acid assay; conditions: Homo sapiens; dose 0-32 µM
Outline: (§1)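 Target 27-bp c-kit promoter duplex, annealed at 95 °C, then incubated overnight with or without compound in pH 7.4 buffer (10 mM Tris-HCl, 10 mM KCl, 0.1 mM EDTA). Mixtures run on 16% native polyacrylamide gel at 150 V for 3 h. Gels stained with SYBR Gold for 30 min and imaged on a gel documentation system.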

Bel-7402 = assay: Antiproliferative activity against human Bel-7402 cells assessed as reduction in cell viability incubated for 48 hrs by xCELLigence RTCA; format: functional, cell-based; conditions: Bel-7402, 48 h
MKN-45 = assay: Antiproliferative activity against human MKN-45 cells assessed as reduction in cell viability incubated for 48 hrs by xCELLigence RTCA; format: functional, cell-based; conditions: MKN-45, 48 h
SGC-7901 [2] = assay: Antiproliferative activity against human SGC7901 cells assessed as reduction in cell viability incubated for 48 hrs by xCELLigence RTCA; format: functional, cell-based; conditions: SGC-7901, 48 h
A549 [3] = assay: Antiproliferative activity against human A549 cells assessed as reduction in cell viability incubated for 48 hrs by xCELLigence RTCA; format: functional, cell-based; conditions: A549, 48 h
SGC-7901 [4] = assay: Induction of morphological changes in human SGC7901 cells assessed as appearance of round shaped cells at 7.5 uM incubated for 36 hrs by microscopic analysis; format: functional, cell-based
Outline: (§2)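 Cells seeded at 2 × 10^5 per well and grown 24 h. Medium then replaced with compound-containing medium. After 36 h co-culture, morphology inspected by light microscopy.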

dsDNA [5] = assay: Binding affinity to 5'-AGGGGAGGCGAGGAGGGGCGTGGCCGG-3'/3'-TCCCCTCCGCTCCTCCCCGCACCGGCC-5' dsDNA (unknown origin) at 1:8 DNA:compound ratio by SYBR GOLD staining based EMSA; format: nucleic-acid assay; conditions: Homo sapiens; outline: as §1
dsDNA [6] = assay: Binding affinity to 5'-AGGGGAGGCGAGGAGGGGCGTGGCCGG-3'/3'-TCCCCTCCGCTCCTCCCCGCACCGGCC-5' dsDNA (unknown origin) by SYBR GOLD staining based EMSA; format: nucleic-acid assay; conditions: Homo sapiens; outline: as §1
SGC-7901 [7] = assay: Inhibition of cell migration in human SGC7901 cells at 1.5 uM incubated for 48 hrs by inverted fluorescence microscope based scratch wound healing assay; format: functional
Outline: (§3)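 20 × 10^4 cells per well grown to 80% confluence. Wound scratched with a pipette tip, washed twice with PBS and photographed under an inverted fluorescence microscope. Cells then held in serum-free medium with compound for 48 h. Migration measured as distance moved from the wound edge; mean ± SD, n = 3.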

A549 [8] = assay: Inhibition of cell migration in human A549 cells at 1.5 uM incubated for 48 hrs by inverted fluorescence microscope based scratch wound healing assay; format: functional; outline: as §3
SGC-7901 [9] = assay: Induction of morphological changes in human SGC7901 cells assessed as cell detachment at 7.5 uM incubated for 36 hrs by microscopic analysis; format: functional, cell-based; outline: as §2
SGC-7901 [10] = assay: Induction of morphological changes in human SGC7901 cells assessed as apoptotic body formation at 7.5 uM incubated for 36 hrs by microscopic analysis; format: functional, cell-based; outline: as §2
A549 [11] = assay: Induction of morphological changes in human A549 cells assessed as cell detachment at 15 uM incubated for 36 hrs by microscopic analysis; format: functional, cell-based; outline: as §2
A549 [12] = assay: Induction of morphological changes in human A549 cells assessed as membrane bulge at 15 uM incubated for 36 hrs by microscopic analysis; format: functional, cell-based; outline: as §2
SGC-7901 [13] = assay: Induction of apoptosis in human SGC7901 cells assessed as apoptotic rate at 20 uM incubated for 36 hrs by Annexin V-FITC/propidium iodide staining-based flow cytometric analysis; format: functional
A549 [14] = assay: Induction of apoptosis in human A549 cells assessed as apoptotic rate at 20 uM incubated for 36 hrs by Annexin V-FITC/propidium iodide staining-based flow cytometric analysis; format: functional
SGC-7901 [15] = assay: Down regulation of c-kit gene expression in human SGC-7901 cells at 15 uM incubated for 36 hrs by Western blot analysis; format: functional, cell-based
Outline: (§4)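 Cells exposed to compound for 36 h, then lysed in RIPA and protein measured by BCA. 30 units of total protein separated by 10% SDS-PAGE, transferred to PVDF and blocked with 5% BSA. Primary antibodies, with β-tubulin as reference, at 4 °C; secondary 2 h; ECL detection. Bands quantified by densitometry, mean ± SD, n = 3.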

A549 [16] = assay: Down regulation of c-kit gene expression in human A549 cells at 15 uM incubated for 36 hrs by Western blot analysis; format: functional, cell-based; outline: as §4
dsDNA [17] = assay: Binding affinity to 5'-AGGGGAGGCGAGGAGGGGCGTGGCCGG-3'/3'-TCCCCTCCGCTCCTCCCCGCACCGGCC-5' dsDNA (unknown origin) by circular dichroism spectroscopic analysis; format: nucleic-acid assay; conditions: Homo sapiens
Outline: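 Target duplex annealed at 95 °C, held 24 h in pH 7.0 buffer (10 mM sodium cacodylate, 100 mM NaCl, 0.5% DMSO), then degassed. Compound titrated in at compound:DNA ratios 0.0–3.0, room temperature, 15 min equilibration per addition. CD read 225–400 nm in a 5 mm quartz cell at 100 nm/min, 5.0 nm bandwidth. Average of three parallel runs.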

## CC(=O)Nc1cn(C)c(C(=O)Nc2cn(C)c(C(=O)NCCC(=O)Nc3cn(C)c(C(=O)Nc4cn(C)c(C(=O)NCC[C@@H](N)C(=O)Nc5cc(C(=O)Nc6cc(C(=O)NC[C@@H](O)CC(=O)Nc7cc(C(=O)Nc8cc(C(=O)NCCC(=O)NCCCN(C)C)n(C)c8)n(C)c7)n(C)c6)n(C)c5)n4)n3)n2)n1
dsDNA [1]
  Activity: inactive

## Cc1ccc(NC(=O)c2ccc(CN3CCN(C)CC3)cc2)cc1Nc1nccc(-c2cccnc2)n1 [IMATINIB MESYLATE]
Bel-7402
  IC50: 55.5 µM
MKN-45
  IC50: 12.2 µM
SGC-7901 [2]
  IC50: 0.208 µM
A549 [3]
  IC50: 1.87 µM

## CC(=O)Nc1cn(C)c(C(=O)Nc2cn(C)c(C(=O)NC[C@@H](O)CC(=O)Nc3cn(C)c(C(=O)Nc4cn(C)c(C(=O)NCC[C@@H](N)C(=O)Nc5cc(C(=O)Nc6cc(C(=O)NCCC(=O)Nc7cc(C(=O)Nc8cc(C(=O)NCCC(=O)NCCCN(C)C)n(C)c8)n(C)c7)n(C)c6)n(C)c5)n4)n3)n2)n1
dsDNA [1]
  Activity: inactive

## CC(=O)Nc1cn(C)c(C(=O)Nc2cn(C)c(C(=O)Nc3cc(C(=O)Nc4cn(C)c(C(=O)NCCC(=O)Nc5cn(C)c(C(=O)Nc6cn(C)c(C(=O)NCC[C@@H](NC(=O)c7nc(NC(=O)c8nc(NC(=O)c9nccn9C)cn8C)cn7C)C(=O)Nc7cc(C(=O)Nc8cc(C(=O)NC[C@@H](O)CC(=O)Nc9cc(C(=O)Nc%10cn(C)c(C(=O)Nc%11cc(C(=O)Nc%12cc(C(=O)NCCC(=O)NCCCN(C)C)n(C)c%12)n(C)c%11)n%10)n(C)c9)n(C)c8)n(C)c7)n6)n5)n4)n(C)c3)n2)n1.Cl.Cl
SGC-7901 [4]
  Activity: Active
dsDNA [5]
  Activity: Active
dsDNA [6]
  Activity: Dose-dependent effect
Bel-7402
  IC50: 14.9 µM
MKN-45
  IC50: 19.9 µM
SGC-7901 [2]
  IC50: 6.05 µM
A549 [3]
  IC50: 7.93 µM
SGC-7901 [7]
  inhibition at 1.5 µM: 80.8%
A549 [8]
  inhibition at 1.5 µM: 73.5%
SGC-7901 [9]
  Activity: Active
SGC-7901 [10]
  Activity: Active
A549 [11]
  Activity: Active
A549 [12]
  Activity: Active
SGC-7901 [13]
  Activity: 53.3%
A549 [14]
  Activity: 47.9%
SGC-7901 [15]
  Activity: Active
A549 [16]
  Activity: Active
dsDNA [17]
  Activity: Active

## CC(=O)Nc1cn(C)c(C(=O)Nc2cn(C)c(C(=O)Nc3cn(C)c(C(=O)NCCC(=O)Nc4cn(C)c(C(=O)Nc5cn(C)c(C(=O)NCC[C@@H](N)C(=O)Nc6cc(C(=O)Nc7cc(C(=O)NC[C@@H](O)CC(=O)Nc8cc(C(=O)Nc9cc(C(=O)Nc%10cc(C(=O)NCCC(=O)NCCCN(C)C)n(C)c%10)n(C)c9)n(C)c8)n(C)c7)n(C)c6)n5)n4)n3)n2)n1
dsDNA [1]
  Activity: inactive
